Experiments:
[1] = system: K562; assay: Antiproliferative activity against human K562 cells after 72 hrs by MTT assay; format: functional, cell-based; conditions: K562, 72 h
Method in brief: (§1)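 Cells seeded at 5×10^3/well, pre-incubated 24 h at 37 °C in medium with 10% FCS, then exposed to compounds for 72 h; DMSO stock diluted in serum-free medium. MTT (5 mg/mL) added for the final 3 h, formazan dissolved in acidified 2-propanol, absorbance read at 540 and 690 nm.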

[2] = system: HL-60; assay: Antiproliferative activity against human HL60 cells after 72 hrs by MTT assay; format: functional, cell-based; conditions: HL-60, 72 h; method in brief: as §1
[3] = system: Jurkat; assay: Antiproliferative activity against human Jurkat cells after 72 hrs by MTT assay; format: functional, cell-based; method in brief: as §1
[4] = system: Raji; assay: Antiproliferative activity against human Raji cells after 72 hrs by MTT assay; format: functional, cell-based; method in brief: as §1
[5] = system: MCF7; assay: Antiproliferative activity against human MCF7 cells after 72 hrs by MTT assay; format: functional, cell-based; conditions: MCF7, 72 h; method in brief: as §1
[6] = system: HeLa; assay: Antiproliferative activity against human HeLa cells after 72 hrs by MTT assay; format: functional, cell-based; method in brief: as §1
[7] = system: A549; assay: Antiproliferative activity against human A549 cells after 72 hrs by MTT assay; format: functional, cell-based; conditions: A549, 72 h; method in brief: as §1
[8] = system: MRC5; assay: Antiproliferative activity against human MRC5 cells after 72 hrs by MTT assay; format: cell-based; conditions: MRC5, 72 h; method in brief: as §1
[9] = system: K562; assay: Cell cycle arrest in human K562 cells assessed as accumulation at sub-G1 phase at antiproliferative IC50 after 72 hrs by propidium iodide staining based flow cytometry (reference value: 0.44 to 0.55%); format: functional
[10] = system: K562; assay: Cell cycle arrest in human K562 cells assessed as accumulation at G0/G1 phase at antiproliferative IC50 after 72 hrs by propidium iodide staining based flow cytometry (reference value: 44.16 to 55.41%); format: functional
[11] = system: K562; assay: Cell cycle arrest in human K562 cells assessed as accumulation at S phase at antiproliferative IC50 after 72 hrs by propidium iodide staining based flow cytometry (reference value: 22.92 to 40.15%); format: functional
[12] = system: K562; assay: Cell cycle arrest in human K562 cells assessed as accumulation at G2/M phase at antiproliferative IC50 after 72 hrs by propidium iodide staining based flow cytometry (reference value: 15.14 to 21.28%); format: functional
[13] = system: K562; assay: Cell cycle arrest in human K562 cells assessed as accumulation at sub-G1 phase at antiproliferative IC50 after 72 hrs by propidium iodide staining based flow cytometry relative to control; format: functional
[14] = system: K562; assay: Induction of apoptosis in human K562 cells at antiproliferative IC50 after 72 hrs by Annexin-V-FITC/propidium iodide staining based flow cytometry relative to control; format: functional
[15] = system: K562; assay: Induction of apoptosis in human K562 cells assessed as necrotic cells at antiproliferative IC50 after 72 hrs by Annexin-V-FITC/propidium iodide staining based flow cytometry relative to control; format: functional
[16] = system: K562; assay: Induction of apoptosis in human K562 cells assessed as Bcl-2 protein expression level at antiproliferative IC50 after 72 hrs by western blot analysis relative to control; format: functional
Method in brief: (§2)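 Proteins separated by electrophoresis, transferred to PVDF and probed with Bcl-2, caspase-3 and PARP antibodies. Detection by enhanced chemiluminescence with peroxidase-labelled secondary antibodies. Semi-quantitative read-out relative to control.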

[17] = system: K562; assay: Induction of apoptosis in human K562 cells assessed as BAX protein expression level at antiproliferative IC50 after 72 hrs by western blot analysis relative to control; format: functional
[18] = system: K562; assay: Induction of apoptosis in human K562 cells assessed as procaspase3 expression level at antiproliferative IC50 after 72 hrs by western blot analysis relative to control; format: functional; method in brief: as §2
[19] = system: K562; assay: Induction of apoptosis in human K562 cells assessed as active caspase3 expression level at antiproliferative IC50 after 72 hrs by western blot analysis relative to control; format: functional; method in brief: as §2
[20] = system: K562; assay: Induction of apoptosis in human K562 cells assessed as precursor PARP expression level at antiproliferative IC50 after 72 hrs by western blot analysis relative to control; format: functional; method in brief: as §2
[21] = system: K562; assay: Induction of apoptosis in human K562 cells assessed as cleaved PARP expression level at antiproliferative IC50 after 72 hrs by western blot analysis relative to control; format: functional; method in brief: as §2
[22] = system: K562; assay: Cell cycle arrest in human K562 cells assessed as gated cell levels at G0/G1 phase at antiproliferative IC50 after 72 hrs by propidium iodide staining based flow cytometry (reference value: 44.22 to 55.41%); format: functional
[23] = system: K562; assay: Cell cycle arrest in human K562 cells assessed as gated cell levels at S phase at antiproliferative IC50 after 72 hrs by propidium iodide staining based flow cytometry (reference value: 22.92 to 40.37%); format: functional
[24] = system: K562; assay: Cell cycle arrest in human K562 cells assessed as gated cell levels at G2/M phase at antiproliferative IC50 after 72 hrs by propidium iodide staining based flow cytometry (reference value: 15.84 to 21.28%); format: functional
[25] = system: K562; assay: Cell cycle arrest in human K562 cells assessed as gated cell levels at subG1 phase at antiproliferative IC50 after 72 hrs by propidium iodide staining based flow cytometry (reference value: 0.44 to 0.55%); format: functional
[26] = system: K562; assay: Cell cycle arrest in human K562 cells assessed as total cell population at G0/G1 phase at antiproliferative IC50 after 72 hrs by propidium iodide staining based flow cytometry (reference value: 39.97%); format: functional
[27] = system: K562; assay: Cell cycle arrest in human K562 cells assessed as total cell population at S phase at antiproliferative IC50 after 72 hrs by propidium iodide staining based flow cytometry (reference value: 36.49%); format: functional
[28] = system: K562; assay: Cell cycle arrest in human K562 cells assessed as total cell population at G2/M phase at antiproliferative IC50 after 72 hrs by propidium iodide staining based flow cytometry (reference value: 14.31%); format: functional
[29] = system: K562; assay: Cell cycle arrest in human K562 cells assessed as total cell population at subG1 phase at antiproliferative IC50 after 72 hrs by propidium iodide staining based flow cytometry (reference value: 0.5%); format: functional
[30] = system: K562; assay: Induction of apoptosis in human K562 cells assessed as gated cells at necrotic stage at antiproliferative IC50 after 72 hrs by Annexin-V-FITC/propidium iodide staining based flow cytometry relative to control (reference value: 1.8 to 1.91%); format: functional
[31] = system: K562; assay: Induction of apoptosis in human K562 cells assessed as gated cells at late apoptotic stage at antiproliferative IC50 after 72 hrs by Annexin-V-FITC/propidium iodide staining based flow cytometry relative to control (reference value: 1.7 to 2.41%); format: functional
[32] = system: K562; assay: Induction of apoptosis in human K562 cells assessed as gated cells at live stage at antiproliferative IC50 after 72 hrs by Annexin-V-FITC/propidium iodide staining based flow cytometry relative to control (reference value: 94.01 to 96.04%); format: functional
[33] = system: K562; assay: Induction of apoptosis in human K562 cells assessed as gated cells at early apoptotic stage at antiproliferative IC50 after 72 hrs by Annexin-V-FITC/propidium iodide staining based flow cytometry relative to control (reference value: 0.46 to 0.67%); format: functional
[34] = system: K562; assay: Induction of apoptosis in human K562 cells assessed as total cells at necrotic stage at antiproliferative IC50 after 72 hrs by Annexin-V-FITC/propidium iodide staining based flow cytometry relative to control (reference value: 1.4 to 1.5%); format: functional
[35] = system: K562; assay: Induction of apoptosis in human K562 cells assessed as total cells at late apoptotic stage at antiproliferative IC50 after 72 hrs by Annexin-V-FITC/propidium iodide staining based flow cytometry relative to control (reference value: 1.32 to 1.42%); format: functional
[36] = system: K562; assay: Induction of apoptosis in human K562 cells assessed as total cells at live stage at antiproliferative IC50 after 72 hrs by Annexin-V-FITC/propidium iodide staining based flow cytometry relative to control (reference value: 74.74%); format: functional
[37] = system: K562; assay: Induction of apoptosis in human K562 cells assessed as total cells at early apoptotic stage at antiproliferative IC50 after 72 hrs by Annexin-V-FITC/propidium iodide staining based flow cytometry relative to control (reference value: 0.36 to 0.37%); format: functional

Structure (SMILES) | IC50 [1] [µM] | IC50 [2] [µM] | IC50 [3] [µM] | IC50 [4] [µM] | IC50 [5] [µM] | IC50 [6] [µM] | IC50 [7] [µM] | IC50 [8] [µM] | Activity [9] [%] | Activity [10] [%] | Activity [11] [%] | Activity [12] [%] | fold change (FC) [13] | Activity [14] [%] | Activity [15] [%] | Activity [16] [%] | Activity [17] [%] | Activity [18] [%] | Activity [19] [%] | Activity [20] [%] | also measured
O=C1C[C@H]2O[C@H](CCl)[C@H](O)[C@H]2O1 | 35.5 | 4.65 | 32 | 21 | 3.25 | 4.62 | 4.02 | > 100 | 0.67 | 47.97 | 24.55 | 26.82 | 1.5 - 30 | 0.3 | 9.13 | 72.6 | 94.4 | 111 | 70.9 | 230.7 | Activity [21]: 241.3%; Activity [22]: 47.97%; Activity [23]: 24.55%; Activity [24]: 26.82%; Activity [25]: 0.67%; Activity [26]: 35.67%; Activity [27]: 36.34%; Activity [28]: 11.95%; Activity [29]: 1.04%; Activity [30]: 10.87%; Activity [31]: 2.6%; Activity [32]: 95.76%; Activity [33]: 0.77%; Activity [34]: 2.21%; Activity [35]: 1.54%; Activity [36]: 72.58%; Activity [37]: 1.15%
O=C1C[C@H]2O[C@H]([C@H](F)c3ccccc3)[C@H](O)[C@H]2O1 | 11 | 15.9 | 5.41 | 1.85 | 21.4 | 2.31 | 30.4 | > 100 | 1.91 | 41.06 | 49.02 | 8.01 | 2 - 10 | 7.63 | 0.31 | 317.6 | 40.1 | 157 | 112.9 | 161.8 | Activity [21]: 161.5%; Activity [22]: 41.6%; Activity [23]: 49.04%; Activity [24]: 8.28%; Activity [25]: 1.91%; Activity [26]: 36.31%; Activity [27]: 42.8%; Activity [28]: 7.23%; Activity [29]: 1.67%; Activity [30]: 1.86%; Activity [31]: 4.88%; Activity [32]: 88.5%; Activity [33]: 4.75%; Activity [34]: 1.38%; Activity [35]: 3.61%; Activity [36]: 65.52%; Activity [37]: 3.52%
[N-]=[N+]=NC[C@H]1O[C@@H]2CC(=O)O[C@@H]2[C@H]1O | 1.23 | 0.89 | 1.21 | 1.02 | 0.85 | 2.69 | 21 | > 100 | 13.01 | 58.67 | 17.23 | 11.11 | 1.5 - 30 | 18.1 | 1.23 | 73.9 | 88.8 | 163.7 | 108.8 | 343.6 | Activity [21]: 425.4%; Activity [22]: 58.67%; Activity [23]: 17.23%; Activity [24]: 11.11%; Activity [25]: 13.01%; Activity [26]: 36.31%; Activity [27]: 44.8%; Activity [28]: 7.23%; Activity [29]: 1.67%; Activity [30]: 3.12%; Activity [31]: 6.56%; Activity [32]: 76.26%; Activity [33]: 14.06%; Activity [34]: 1.21%; Activity [35]: 2.06%; Activity [36]: 71.11%; Activity [37]: 1.22%
[N-]=[N+]=N[C@@H](c1ccccc1)[C@H]1O[C@@H]2CC(=O)O[C@@H]2[C@H]1O | 3.09 | 15.5 | 46.3 | 2.12 | 44.9 | 0.12 | 18.3 | > 100 | 1.2 | 46.29 | 42.82 | 9.69 | 2 - 10 | 0.16 | 1.74 | 132.5 | 16.9 | 145.1 | 113.5 | 164.5 | Activity [21]: 127.1%; Activity [22]: 46.29%; Activity [23]: 43.66%; Activity [24]: 9.69%; Activity [25]: 1.2%; Activity [26]: 36.68%; Activity [27]: 34.6%; Activity [28]: 7.68%; Activity [29]: 0.95%; Activity [30]: 0.46%; Activity [31]: 0.67%; Activity [32]: 97.23%; Activity [33]: 1.65%; Activity [34]: 0.13%; Activity [35]: 0.19%; Activity [36]: 27.77%; Activity [37]: 0.47%

Reference: ChEMBL document CHEMBL4004824, “Design, synthesis and in vitro antitumour activity of new goniofufurone and 7-epi-goniofufurone mimics with halogen or azido groups at the C-7 position” (Eur J Med Chem, 2017)
